ChEMBL document CHEMBL4138319, “Discovery, Synthesis, Pharmacological Profiling, and Biological Characterization of Brintonamides A-E, Novel Dual Protease and GPCR Modulators from a Marine Cyanobacterium” (J Med Chem, 2018)
The source made the active and inactive calls. No cut-off for these calls is given here. Square brackets hold non-standard residues; d marks the D form. Peptide text beside a SMILES is read from it. * marks the point of attachment. ξ: configuration not given here. X4 = CC[C@H](C)[C@@H](OC(=O)[C@H](Cc1ccccc1)N(C)C)C(=O)*; X3 = CC[C@H](C)[C@@H](OC(=O)/C=C\c1ccccc1)C(=O)*; X5 = CC[C@H](C)[C@@H](OC(=O)C#Cc1ccccc1)C(=O)*; X2 = CC[C@H](C)[C@@H](OC(=O)CCc1ccccc1)C(=O)*; Hmp(2R,3S) = CC[C@H](C)[C@@H](O)C(=O)O; dNMeF = CN[C@H](Cc1ccccc1)C(=O)O; NMeL = CN[C@@H](CC(C)C)C(=O)O; dHiv = CC(C)[C@@H](O)C(=O)O; ξD = NC(CC(=O)O)C(=O)O

Experiments:
Kallikrein-7 [1] = target: T1, Kallikrein-7 (Homo sapiens, UniProt P49862); assay: Inhibition of kallikrein 7 (unknown origin) by fluorescence assay
Outline: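 Protease panel screen: 10-dose titrations, 3-fold serial dilution from 100 μM, singlet. Protease activity is followed as the time-course rise in fluorescence from a labeled peptide substrate, and the initial linear slope (signal/min) is analysed.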
Target sequence in this assay (P49862 whole entry): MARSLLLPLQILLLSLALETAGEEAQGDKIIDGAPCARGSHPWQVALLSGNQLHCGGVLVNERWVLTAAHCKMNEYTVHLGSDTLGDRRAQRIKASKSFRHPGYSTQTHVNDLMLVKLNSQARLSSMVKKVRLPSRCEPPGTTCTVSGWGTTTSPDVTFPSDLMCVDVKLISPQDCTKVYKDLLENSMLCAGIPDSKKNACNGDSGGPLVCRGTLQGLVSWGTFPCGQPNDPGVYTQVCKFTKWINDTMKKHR

Kallikrein-7 [2] = target: T1, Kallikrein-7; assay: Mixed type inhibition of kallikrein 7 (unknown origin) using fluorescently labeled peptide substrate by fluorescence assay based Michaelis-Menten kinetic plot analysis
Target sequence in this assay (P49862 30-253 limits assumed): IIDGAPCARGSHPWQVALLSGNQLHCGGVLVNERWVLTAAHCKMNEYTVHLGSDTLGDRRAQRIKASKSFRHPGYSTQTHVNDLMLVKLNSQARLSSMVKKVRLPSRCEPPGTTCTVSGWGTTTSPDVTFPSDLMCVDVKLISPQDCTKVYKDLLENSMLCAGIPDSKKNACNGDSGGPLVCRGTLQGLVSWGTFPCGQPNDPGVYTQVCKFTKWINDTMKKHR

MDA-MB-231 [3] = assay: Antiproliferative activity against human MDA-MB-231 cells after 48 hrs by MTT assay; assay type: functional, cell-based
Outline: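 MDA-MB-231 cells are grown in DMEM with 10% FBS and seeded at 10,000 cells/well for 24 h. Cells are then exposed to graded compound concentrations or DMSO for 48 h. Viability is measured by MTT.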

Chymase = target: T2, Chymase (Homo sapiens, UniProt P23946); assay: Inhibition of chymase (unknown origin) by fluorescence assay
T2 sequence (P23946 whole entry): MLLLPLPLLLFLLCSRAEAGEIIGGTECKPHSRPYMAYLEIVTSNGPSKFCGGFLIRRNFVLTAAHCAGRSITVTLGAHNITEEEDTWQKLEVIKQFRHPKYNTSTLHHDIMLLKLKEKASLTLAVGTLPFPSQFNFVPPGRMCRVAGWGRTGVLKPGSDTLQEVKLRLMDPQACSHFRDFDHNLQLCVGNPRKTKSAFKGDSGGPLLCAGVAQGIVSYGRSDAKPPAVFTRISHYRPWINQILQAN
Outline: (§1)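 Activity followed as a time course of rising fluorescence from a fluorescently labelled peptide substrate. The initial linear slope (signal/min) was used.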

Caspase-14 = target: T3, Caspase-14 (Homo sapiens, UniProt P31944); assay: Inhibition of human caspase 14 using Ac-WEHD-AMC fluorogenic peptide as substrate by fluorescence assay; outline: as §1
T3 sequence (P31944 whole entry): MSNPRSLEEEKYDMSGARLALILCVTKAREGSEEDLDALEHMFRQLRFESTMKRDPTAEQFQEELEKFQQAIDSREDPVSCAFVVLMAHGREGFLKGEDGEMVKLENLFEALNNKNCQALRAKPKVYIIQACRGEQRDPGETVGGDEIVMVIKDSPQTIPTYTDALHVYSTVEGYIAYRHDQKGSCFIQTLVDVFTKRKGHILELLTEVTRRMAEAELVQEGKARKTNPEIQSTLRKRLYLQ

[4] = Inhibition of chymotrypsin (unknown origin) by fluorescence assay; design: species or system Homo sapiens
[5] = target: Atypical chemokine receptor 3 (Homo sapiens, UniProt P25106); assay: Agonist activity at human CXCR7 expressed in CHOK1 cells assessed as induction of beta-arrestin recruitment by chemiluminescence method; assay type: functional, cell-based
Chain of Atypical chemokine receptor 3 (P25106 whole entry, the tested form may be a part): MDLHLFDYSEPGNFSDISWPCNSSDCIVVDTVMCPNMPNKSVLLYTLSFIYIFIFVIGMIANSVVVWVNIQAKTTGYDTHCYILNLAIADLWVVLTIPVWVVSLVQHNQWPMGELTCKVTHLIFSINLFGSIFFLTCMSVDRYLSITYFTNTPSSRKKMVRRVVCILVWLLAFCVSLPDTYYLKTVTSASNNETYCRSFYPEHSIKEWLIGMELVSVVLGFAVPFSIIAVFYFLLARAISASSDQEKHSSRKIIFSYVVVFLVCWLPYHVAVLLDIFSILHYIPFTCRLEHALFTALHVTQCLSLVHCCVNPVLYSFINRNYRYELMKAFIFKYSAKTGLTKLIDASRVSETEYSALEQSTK
Outline: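 PathHunter β-arrestin enzyme-fragment complementation assay in cells stably co-expressing ProLink-tagged GPCR and enzyme-acceptor-tagged β-arrestin. Sample is added to cells and incubated 90 or 180 min at 37 °C or room temperature, with 1% final vehicle. Detection reagent is added for 1 h at room temperature and chemiluminescence is read. % activity is taken relative to vehicle and maximal control ligand. Dose-response: 10 points, 3-fold dilutions from 20 μM, in duplicate.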

[6] = target: T4, C-C chemokine receptor type 10 (Homo sapiens, UniProt P46092); assay: Antagonist activity at human CCR10 expressed in human U2OS cells assessed as inhibition of CCL27-induced beta-arrestin recruitment pre-incubated for 30 mins before CCL27 stimulation for 90 or 180 mins by chemiluminescence method; assay type: functional, cell-based
T4 sequence (P46092 whole entry): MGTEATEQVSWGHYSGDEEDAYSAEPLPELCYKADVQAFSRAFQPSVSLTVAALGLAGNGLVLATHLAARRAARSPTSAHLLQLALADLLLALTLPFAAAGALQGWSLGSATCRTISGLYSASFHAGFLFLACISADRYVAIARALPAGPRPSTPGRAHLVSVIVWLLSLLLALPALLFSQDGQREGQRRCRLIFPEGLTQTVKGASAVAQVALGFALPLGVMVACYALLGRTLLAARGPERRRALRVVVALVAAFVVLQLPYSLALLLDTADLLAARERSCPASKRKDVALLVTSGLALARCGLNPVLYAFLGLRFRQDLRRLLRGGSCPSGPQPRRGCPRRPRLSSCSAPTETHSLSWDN
Outline: (§2)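 PathHunter β-arrestin complementation assay, antagonist mode. Cells co-express ProLink-tagged GPCR and enzyme-acceptor-tagged β-arrestin and are pre-incubated with sample for 30 min at 37 °C or room temperature. Dose-response: 10 points, 3-fold dilutions from 20 μM, in duplicate.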

Oxytocin receptor = target: T5, Oxytocin receptor (Homo sapiens, UniProt P30559); assay: Antagonist activity at human OXTR expressed in CHOK1 cells assessed as oxytocin-induced beta-arrestin recruitment pre-incubated for 30 mins before oxytocin stimulation for 90 or 180 mins by chemiluminescence method; assay type: functional, cell-based; outline: as §2
T5 sequence (P30559 whole entry): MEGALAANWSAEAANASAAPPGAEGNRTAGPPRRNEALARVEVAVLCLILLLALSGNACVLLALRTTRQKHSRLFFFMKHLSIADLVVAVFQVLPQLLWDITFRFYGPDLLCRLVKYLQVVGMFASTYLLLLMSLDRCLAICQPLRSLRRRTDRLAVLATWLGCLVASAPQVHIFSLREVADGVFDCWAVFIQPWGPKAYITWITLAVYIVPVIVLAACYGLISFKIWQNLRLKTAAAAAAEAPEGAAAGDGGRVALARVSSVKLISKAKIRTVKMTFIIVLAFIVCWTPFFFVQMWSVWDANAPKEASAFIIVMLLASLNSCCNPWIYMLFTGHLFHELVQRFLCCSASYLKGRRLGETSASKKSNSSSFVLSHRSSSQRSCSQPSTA

Substance-K receptor = target: T6, Substance-K receptor (Homo sapiens, UniProt P21452); assay: Antagonist activity at human TACR2 expressed in CHOK1 cells assessed as substance P-induced beta-arrestin recruitment pre-incubated for 30 mins before substance P stimulation for 90 or 180 mins by chemiluminescence method; assay type: functional, cell-based; outline: as §2
T6 sequence (P21452 whole entry): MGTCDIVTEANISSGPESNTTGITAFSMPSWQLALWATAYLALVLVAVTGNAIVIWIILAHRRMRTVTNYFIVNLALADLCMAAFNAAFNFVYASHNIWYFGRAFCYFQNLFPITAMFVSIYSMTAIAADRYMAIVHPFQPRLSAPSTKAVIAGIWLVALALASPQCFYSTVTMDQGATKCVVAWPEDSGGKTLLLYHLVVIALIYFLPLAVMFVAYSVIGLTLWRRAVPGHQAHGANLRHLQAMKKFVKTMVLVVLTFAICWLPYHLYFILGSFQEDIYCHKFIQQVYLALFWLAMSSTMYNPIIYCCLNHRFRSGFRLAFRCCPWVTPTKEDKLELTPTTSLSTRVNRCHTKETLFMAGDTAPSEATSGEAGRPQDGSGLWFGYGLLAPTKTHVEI

[7] = target: Somatostatin receptor type 3 (Homo sapiens, UniProt P32745); assay: Antagonist activity at human SSTR3 expressed in HEK293 cells assessed as [Tyr1]-somatostatin 14-induced beta-arrestin recruitment pre-incubated for 30 mins before [Tyr1]-somatostatin 14 stimulation for 90 or 180 mins by chemiluminescence method; assay type: functional, cell-based; outline: as §2
Chain of Somatostatin receptor type 3 (P32745 whole entry): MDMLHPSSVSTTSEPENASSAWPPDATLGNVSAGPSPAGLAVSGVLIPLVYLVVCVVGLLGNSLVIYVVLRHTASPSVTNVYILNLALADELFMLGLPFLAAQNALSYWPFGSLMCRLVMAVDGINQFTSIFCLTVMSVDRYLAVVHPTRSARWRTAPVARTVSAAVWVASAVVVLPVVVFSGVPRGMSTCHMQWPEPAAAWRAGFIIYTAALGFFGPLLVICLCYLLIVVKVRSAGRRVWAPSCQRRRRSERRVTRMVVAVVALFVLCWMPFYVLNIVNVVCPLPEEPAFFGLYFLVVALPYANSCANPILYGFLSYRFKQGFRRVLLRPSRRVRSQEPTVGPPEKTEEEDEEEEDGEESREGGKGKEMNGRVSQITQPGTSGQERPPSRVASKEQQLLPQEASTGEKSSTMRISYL

MDA-MB-231 [8] = assay: Antimigratory activity against human MDA-MB-231 cells at 10 uM after 48 hrs by transwell migration assay relative to control; assay type: functional
Kallikrein-7 [9] = target: T1, Kallikrein-7; assay: Inhibition of kallikrein 7 (unknown origin) using fluorescently labeled peptide substrate by fluorescence assay
Outline: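 KLK7 follow-up: 10-dose titrations, 3-fold serial dilution from 100 μM, in duplicate, with gabexate mesylate as positive control. Fluorescence from the labeled peptide substrate is monitored over time, and the initial linear slope (signal/min) is used to derive IC50.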
Target sequence in this assay (P49862 30-253 limits assumed): as the sequence (P49862 30-253 limits assumed) above

MDA-MB-231 [10] = assay: Antiproliferative activity against human MDA-MB-231 cells assessed as reduction in cell viability at 32 uM after 48 hrs by MTT assay; assay type: functional
Outline: (§3)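 MDA-MB-231 cells seeded at 10,000 cells/well in DMEM with 10% FBS and left 24 h, then exposed to compound or DMSO solvent control for 48 h. Viability read by MTT, compared with solvent control.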

MDA-MB-231 [11] = assay: Antiproliferative activity against human MDA-MB-231 cells assessed as reduction in cell viability at 100 uM after 48 hrs by MTT assay; assay type: functional; outline: as §3
[12] = Homo sapiens, MDA-MB-231, 48 h, read-out: IC50

CCOC(=O)c1ccc(OC(=O)CCCCCNC(=N)N)cc1
IC50 (Kallikrein-7 [1]): 20.4 µM

CC[C@H](C)[C@@H](O)C(=O)N1CCC[C@H]1C(=O)NCC(=O)N(C)[C@@H](CC(C)C)C(=O)N[C@@H](C)C(=O)N(C)[C@H](Cc1ccccc1)C(=O)N1CCC[C@H]1C(=O)OC ({Hmp(2R,3S)}-PG[NMeL]A[dNMeF]P-OMe)
inhibition (Kallikrein-7 [2]): Active
IC50 (MDA-MB-231 [3]; mda-mb-231): Not Active
IC50 (Kallikrein-7 [1]): 22.1 µM
IC50 (Chymase): 101 µM
IC50 (Caspase-14): 50.3 µM
IC50 [4]: 8.98 µM
EC50 [5]: > 20 µM
IC50 [6]: > 20 µM
IC50 (Oxytocin receptor): > 20 µM
IC50 (Substance-K receptor): > 20 µM
IC50 [7]: > 20 µM
Activity (MDA-MB-231 [8]): inactive
inhibition (Kallikrein-7 [9]): Active

CC[C@H](C)[C@H](N)C(=O)N[C@@H](CCC(=O)O)C(=O)N[C@H](C(=O)NC(C=O)CC(=O)O)[C@@H](C)O (some centres not stated) (H-IET[ξD]-aldehyde)
IC50 (Caspase-14): 7.28 µM

CC[C@H](C)[C@@H](OC(=O)CCc1ccccc1)C(=O)N1CCC[C@H]1C(=O)NCC(=O)N(C)[C@@H](CC(C)C)C(=O)N[C@@H](C)C(=O)N(C)[C@H](Cc1ccccc1)C(=O)N1CCC[C@H]1C(=O)OC (X2-PG[NMeL]A[dNMeF]P-OMe)
Activity (MDA-MB-231 [10]): 50%
EC50 [5]: 7.81 µM
IC50 [6]: 3.14 µM
IC50 (Oxytocin receptor): 5.32 µM
IC50 (Substance-K receptor): 3.22 µM
IC50 [7]: > 20 µM
inhibition (Kallikrein-7 [9]): Active

COC(=O)[C@@H]1CCCN1C(=O)[C@@H](Cc1ccccc1)N(C)C(=O)[C@H](C)NC(=O)[C@H](CC(C)C)N(C)C(=O)CNC(=O)[C@@H]1CCCN1C(=O)[C@H](O)C(C)C (H-[dHiv]PG[NMeL]A[dNMeF]P-OMe)
IC50 (MDA-MB-231 [3]; mda-mb-231): Not Active
EC50 [5]: > 20 µM
IC50 [6]: > 20 µM
IC50 (Oxytocin receptor): > 20 µM
IC50 (Substance-K receptor): > 20 µM
IC50 [7]: > 20 µM
inhibition (Kallikrein-7 [9]): Active

CC[C@H](C)[C@@H](OC(=O)C#Cc1ccccc1)C(=O)N1CCC[C@H]1C(=O)NCC(=O)N(C)[C@@H](CC(C)C)C(=O)N[C@@H](C)C(=O)N(C)[C@H](Cc1ccccc1)C(=O)N1CCC[C@H]1C(=O)OC (X5-PG[NMeL]A[dNMeF]P-OMe)
IC50 (MDA-MB-231 [3]; [12]): 60 µM
EC50 [5]: > 20 µM
IC50 [6]: > 20 µM
IC50 (Oxytocin receptor): > 20 µM
IC50 (Substance-K receptor): > 20 µM
IC50 [7]: > 20 µM
inhibition (Kallikrein-7 [9]): Active

CC[C@H](C)[C@@H](OC(=O)[C@H](Cc1ccccc1)N(C)C)C(=O)N1CCC[C@H]1C(=O)NCC(=O)N(C)[C@@H](CC(C)C)C(=O)N[C@@H](C)C(=O)N(C)[C@H](Cc1ccccc1)C(=O)N1CCC[C@H]1C(=O)OC (X4-PG[NMeL]A[dNMeF]P-OMe)
Activity (MDA-MB-231 [11]): 50%
EC50 [5]: 10.5 µM
IC50 [6]: > 20 µM
IC50 (Oxytocin receptor): > 20 µM
IC50 (Substance-K receptor): 5.51 µM
IC50 [7]: 6.11 µM
inhibition (Kallikrein-7 [9]): Active

CC(C)C[C@H](NC(=O)[C@@H](NC(=O)N[C@@H](Cc1ccccc1)C(=O)O)C1CCNC(=N)N1)C(=O)N[C@H](C=O)Cc1ccccc1 (some centres not stated) [CHYMOSTATIN]
IC50 (Chymase): 0.00936 µM
IC50 [4]: 0.00031 µM

CC[C@H](C)[C@@H](OC(=O)/C=C\c1ccccc1)C(=O)N1CCC[C@H]1C(=O)NCC(=O)N(C)[C@@H](CC(C)C)C(=O)N[C@@H](C)C(=O)N(C)[C@H](Cc1ccccc1)C(=O)N1CCC[C@H]1C(=O)OC (X3-PG[NMeL]A[dNMeF]P-OMe)
IC50 (MDA-MB-231 [3]; [12]): 14.9 µM
EC50 [5]: 5.92 µM
IC50 [6]: 2.71 µM
IC50 (Oxytocin receptor): 5.76 µM
IC50 (Substance-K receptor): 4.61 µM
IC50 [7]: > 20 µM
inhibition (Kallikrein-7 [9]): Active
